# Measurements of several laboratories.
# Target: Serine/threonine-protein kinase SBK1 (SBK1, Homo sapiens, UniProt Q52WX2)
SMILES,read-out,action,method,concentration,endpoint,result
O=C(Nc1cnn(-c2csc(C(=O)NC3COC3)c2)c1)Nc1ccccc1Cl,enzyme activity,inhibitor,,5 µM,remaining activity,99.1%
CN1CC(Oc2cnc(C#N)cc2-c2ccn3nc(NC(=O)C4CC4)cc3c2)C1,enzyme activity,inhibitor,,1 µM,inhibition,15%
CN(c1ccnc(CNc2nc(Nc3ccc4c(c3)CC(=O)N4)ncc2C(F)(F)F)n1)S(C)(=O)=O,cell-free assay,,competition with immobilised ligand,1 µM,remaining binding,34%
Cc1ccc(C(=O)Nc2ccc(CN3CCN(C)CC3)c(C(F)(F)F)c2)cc1C#Cc1cnc2cccnn12,enzyme activity,inhibitor,,23.5 nM,remaining activity,80%
Nc1ncnc2occ(-c3ccc(NC(=O)Nc4cc(C(F)(F)F)ccc4F)cc3)c12,cell-free assay,inhibitor,,20 µM,remaining signal,6.7%
COc1ccc2c(c1)O[C@H](c1ccc(OC)c(OC)c1)C[C@@H]2NC(=O)C1(c2ccc3c(c2)OC(F)(F)O3)CC1,cell-free assay,,competition with immobilised ligand,1 µM,remaining binding,90%
Cc1sc(C(=O)NC2COC2)cc1-n1cc(NC(=O)Nc2c(F)cccc2Cl)cn1,enzyme activity,inhibitor,,10 µM,remaining activity,87.5%
COc1cc(Cl)c(C(=O)N[C@@H](CN[C@H]2CC[C@@H](N)CC2)Cc2ccc(C#N)cc2)cc1-c1ccc(CN[C@H](C)c2ccc(C)cc2)o1,enzyme activity,inhibitor,,1 µM,remaining activity,98%
